The nature of series [1]: Lipophilicity, log P of the compound. The note with it: octanol/water.
Series [2] can be described thus: Metal chelate stability constant of the compound assessed as copper ion complex formation. The format is physicochemical.
A further series concerns Proteus vulgaris. The experiment in a line: Antibacterial activity against Proteus vulgaris MB838 assessed as growth inhibition at 200 ug/mL. The format is functional, organism-based.
The test system of series [3] is Pseudomonas aeruginosa. Nature of the series: Antibacterial activity against Pseudomonas aeruginosa MB418 assessed as growth inhibition. It is filed as functional. The method in brief: (§1)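 MIC (µg/mL) by in vitro growth inhibition in an assay system at pH 7.4. Tetracycline was run routinely to check medium, incubation conditions and inoculum virility.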
Series [4] concerns Pseudomonas aeruginosa. The experiment in a line: Antibacterial activity against Pseudomonas aeruginosa MB2245 assessed as growth inhibition. It is filed as functional. The method, boiled down: as §1
Series [5] deals with Staphylococcus aureus. The experiment in a line: Antibacterial activity against Staphylococcus aureus MB108 assessed as growth inhibition. The format is functional. The method in brief:
as §1

Series [6] deals with Staphylococcus aureus. Nature of the series: Antibacterial activity against Staphylococcus aureus MB2865 assessed as growth inhibition. It is filed as functional. The method, boiled down:
as §1

Another series has as its system Bacillus subtilis. The experiment in a line: Antibacterial activity against Bacillus subtilis MB964 assessed as growth inhibition. The format is functional. The method, boiled down:
as §1

The next series concerns Salmonella. Nature of the series: Antibacterial activity against Salmonella schottmuelleri MB2837 assessed as growth inhibition. The format is functional. The method in brief: as §1
The next series relates to Escherichia coli. The experiment in a line: Antibacterial activity against Escherichia coli MB2884 assessed as growth inhibition. The format is functional. The method in brief:
as §1

A further series concerns Klebsiella aerogenes. The experiment in a line: Antibacterial activity against Klebsiella aerogenes MB1503 assessed as growth inhibition. The format is functional. The method, boiled down: as §1
The test system of series [7] is Bordetella bronchiseptica. The experiment in a line: Antibacterial activity against Bordetella bronchiseptica MB3551 assessed as growth inhibition. The format is functional. The method in brief:
as §1

Series [8] concerns Bordetella bronchiseptica. The experiment in a line: Antibacterial activity against Bordetella bronchiseptica MB905 assessed as growth inhibition. The format is functional. The method, boiled down: as §1
The next series relates to Streptococcus pyogenes. The experiment in a line: Antibacterial activity against Streptococcus pyogenes assessed as growth inhibition at 2 to 8 ug/mL. The format is functional, organism-based.
For another series, the system named is Pasteurella multocida. Nature of the series: Antibacterial activity against Pasteurella multocida MB7 assessed as growth inhibition at 2 to 8 ug/mL. It is filed as functional, organism-based.
In series [9] the test system is Corynebacterium pseudodiphtheriticum. Nature of the series: Antibacterial activity against Corynebacterium pseudodiphtheriticum assessed as growth inhibition at 15 ug/mL. The format is functional, organism-based.
Series [10] shares this test system. Nature of the series: Antibacterial activity against Corynebacterium pseudodiphtheriticum assessed as growth inhibition at 2 to 8 ug/mL. The format is functional, organism-based.

Activity calls are given as the source filed them. The rule behind the calls is not given here.

The source of these data is ChEMBL document CHEMBL3243989, “Antibacterial N-[omega, omega'-bis(alicyclic and aryl)-sec-alkyl]poly(methylene)triamine and -tetramine hydrochloride salts” (J Med Chem, 1979).

What is called logP is a log measure of how a compound divides between an organic and an aqueous phase. Read a high logP as higher lipophilicity. The term MIC denotes the lowest concentration that inhibits growth of the organism.

For `NCCNCCNCCN` [TRIENTINE], in series [1], the logP is -0.82.
With `NCCNCCCNCCN`, in series [2], the “log K” value is 23.9.
`CC(C)(C)c1ccc(CCCC(CCCc2ccc(C(C)(C)C)cc2)NCCCNCCCNCCCN)cc1.Cl`: in the series with Proteus vulgaris, the “growth inhibition (GI)” value was “inactive”. In addition, the minimum inhibitory concentration (MIC) was 80 µg/mL with Pseudomonas aeruginosa [3]; 100 µg/mL in the series with Pseudomonas aeruginosa [4]; 30 µg/mL with Staphylococcus aureus [5]; 20 µg/mL in the series with Staphylococcus aureus [6]; 10 µg/mL with Bacillus subtilis; 15 µg/mL with Salmonella. Besides, the MIC with Escherichia coli is greater than 200 µg/mL; with Klebsiella aerogenes, greater than 200 µg/mL; in series [7], 30 µg/mL; in series [8], 20 µg/mL. Besides, the “growth inhibition (GI)” value (in the series with Streptococcus pyogenes; in the series on Pasteurella multocida; in [9]) was “Active” each time.
On to `CN(CCCNCCCN)C(CCC1CCCCC1)CCC1CCCCC1.Cl`, for which the “growth inhibition (GI)” value (with Proteus vulgaris; in series [10]) was “inactive” in each case. Besides, the MIC was determined as 8 µg/mL in the series with Pseudomonas aeruginosa [3]; 20 µg/mL in the series with Pseudomonas aeruginosa [4]; 10 µg/mL in the series on Staphylococcus aureus [5]; 30 µg/mL in the series on Staphylococcus aureus [6]; 4 µg/mL in the series on Bacillus subtilis; 1 µg/mL in the series on Salmonella. Moreover, the MIC in the series with Escherichia coli was 8 µg/mL; in the series on Klebsiella aerogenes, 4 µg/mL; in series [7], 4 µg/mL; in [8], 6 µg/mL. In addition, the “growth inhibition (GI)” value in the series with Streptococcus pyogenes and in the series on Pasteurella multocida was “Active” throughout.
For the molecule `Cl.NCCNCCNCCNC(CCCC1CCCCC1)CCCC1CCCCC1`, the “growth inhibition (GI)” value (in the series with Proteus vulgaris; in series [10]) was “inactive” throughout. Besides, the MIC in the series on Pseudomonas aeruginosa [3] worked out at 30 µg/mL; in the series on Pseudomonas aeruginosa [4] it was 30 µg/mL; in the series on Staphylococcus aureus [5] it was 6 µg/mL; in the series on Staphylococcus aureus [6], 15 µg/mL; with Bacillus subtilis, 4 µg/mL; in the series on Salmonella, 6 µg/mL. Besides, the MIC worked out at 10 µg/mL in the series with Escherichia coli, 6 µg/mL in the series on Klebsiella aerogenes, 4 µg/mL in [7] and 6 µg/mL in series [8]. Besides, the “growth inhibition (GI)” value in the series with Streptococcus pyogenes and with Pasteurella multocida was “Active” in each case.
Consider `NCCCNCCCN` [NORSPERMIDINE], for which the “log K” value in series [2] came out at 14.2.
For the molecule `CC(C)c1ccc(CCCC(CCCc2ccc(C(C)C)cc2)NCCNCCNCCN)cc1.Cl`, the “growth inhibition (GI)” value (in the series on Proteus vulgaris; in series [10]) was “inactive” throughout. Moreover, the minimal inhibitory concentration (MIC) with Pseudomonas aeruginosa [3] worked out at 8 µg/mL; in the series on Pseudomonas aeruginosa [4] it was 80 µg/mL; in the series with Staphylococcus aureus [5] it was 6 µg/mL; in the series with Staphylococcus aureus [6] it was 20 µg/mL; in the series on Bacillus subtilis, 4 µg/mL; in the series with Salmonella, 10 µg/mL. In addition, the minimum inhibitory concentration (MIC) in the series with Escherichia coli was found to be 15 µg/mL; in the series with Klebsiella aerogenes, 60 µg/mL; in [7] it was 30 µg/mL; in series [8], 30 µg/mL. Besides, the “growth inhibition (GI)” value in the series on Streptococcus pyogenes and in the series with Pasteurella multocida was “Active” in each case.
For `CC(C)(C)c1ccc(CCCC(CCCc2ccc(C(C)(C)C)cc2)NCCCNCCCN)cc1.Cl`, the “growth inhibition (GI)” value (with Proteus vulgaris; in series [10]) was “inactive” in each case. Besides, the MIC came to 80 µg/mL in the series with Pseudomonas aeruginosa [3]; 40 µg/mL in the series with Pseudomonas aeruginosa [4]; 20 µg/mL in the series on Staphylococcus aureus [5]; 10 µg/mL in the series with Staphylococcus aureus [6]; 8 µg/mL with Bacillus subtilis; 8 µg/mL in the series on Salmonella. The minimum inhibitory concentration (MIC) in the series on Escherichia coli amounted to 40 µg/mL; in the series with Klebsiella aerogenes, 40 µg/mL; in series [7], 8 µg/mL; in series [8], 8 µg/mL. Also, the “growth inhibition (GI)” value in the series with Streptococcus pyogenes and with Pasteurella multocida was “Active” throughout.
Regarding `CC1(C)C2CCC(C2)C1CCC(CCC1C2CCC(C2)C1(C)C)NCCCNCCCN.Cl` (stereo not drawn), the “growth inhibition (GI)” value (with Proteus vulgaris; in [10]) was “inactive” throughout. Also, the MIC in the series on Pseudomonas aeruginosa [3] came out at 8 µg/mL; in the series with Pseudomonas aeruginosa [4], 10 µg/mL; in the series with Staphylococcus aureus [5], 4 µg/mL; in the series on Staphylococcus aureus [6] it was 10 µg/mL; with Bacillus subtilis it was 4 µg/mL; with Salmonella, 4 µg/mL. In addition, the MIC in the series on Escherichia coli came to 8 µg/mL; in the series with Klebsiella aerogenes, 4 µg/mL; in [7] it was 4 µg/mL; in series [8], 4 µg/mL. For the same molecule, the “growth inhibition (GI)” value in the series with Streptococcus pyogenes and with Pasteurella multocida was “Active” each time.
For `CC(C)c1ccc(CCCC(CCCc2ccc(C(C)C)cc2)NCCCNCCCN)cc1.Cl`, the “growth inhibition (GI)” value (in the series on Proteus vulgaris; in series [10]) was “inactive” each time. The minimum inhibitory concentration (MIC) is 15 µg/mL in the series on Pseudomonas aeruginosa [3]; 40 µg/mL in the series with Pseudomonas aeruginosa [4]; 20 µg/mL in the series on Staphylococcus aureus [5]; 20 µg/mL in the series with Staphylococcus aureus [6]; 6 µg/mL in the series with Bacillus subtilis; 10 µg/mL in the series with Salmonella. For the same molecule, the MIC in the series on Escherichia coli was 40 µg/mL; with Klebsiella aerogenes, 20 µg/mL; in [7] it was 10 µg/mL; in series [8], 10 µg/mL. Further, the “growth inhibition (GI)” value in the series with Streptococcus pyogenes and in the series with Pasteurella multocida was “Active” throughout.
Take `Cl.NCCCNCCCNC(CCC1CCCCC1)CCC1CCCCC1`: the “growth inhibition (GI)” value (in the series on Proteus vulgaris; in series [10]) was “inactive” throughout. The MIC in the series on Pseudomonas aeruginosa [3] stood at 30 µg/mL; in the series with Pseudomonas aeruginosa [4], 15 µg/mL; with Staphylococcus aureus [5], 2 µg/mL; with Staphylococcus aureus [6], 10 µg/mL; in the series on Bacillus subtilis, 2 µg/mL; with Salmonella it was 2 µg/mL. Also, the minimum inhibitory concentration (MIC) came to 15 µg/mL in the series on Escherichia coli, 6 µg/mL in the series with Klebsiella aerogenes, 2 µg/mL in series [7] and 2 µg/mL in series [8]. For the same molecule, the “growth inhibition (GI)” value in the series on Streptococcus pyogenes and in the series with Pasteurella multocida was “Active” each time.
In the case of `CC1(C)C2CCC(C2)C1CCC(CCC1C2CCC(C2)C1(C)C)NCCN(CCN)CCN.Cl` (stereo not drawn), the “growth inhibition (GI)” value (in the series with Proteus vulgaris; in [10]) was “inactive” throughout. For the same molecule, the minimum inhibitory concentration (MIC) in the series with Pseudomonas aeruginosa [3] worked out at 50 µg/mL; with Pseudomonas aeruginosa [4] it was 8 µg/mL; in the series on Staphylococcus aureus [5], 4 µg/mL; in the series with Staphylococcus aureus [6], 8 µg/mL; with Bacillus subtilis it was 4 µg/mL; with Salmonella it was 4 µg/mL. For the same molecule, the minimal inhibitory concentration (MIC) in the series with Escherichia coli came to 8 µg/mL; in the series with Klebsiella aerogenes it was 8 µg/mL; in [7], 4 µg/mL; in series [8] it was 4 µg/mL. In addition, the “growth inhibition (GI)” value with Streptococcus pyogenes and in the series on Pasteurella multocida was “Active” throughout.
With `Cl.NCCNCCNCCNC(CCC1CCCCC1)CCC1CCCCC1`, the “growth inhibition (GI)” value (in the series with Proteus vulgaris; in series [10]) was “inactive” in each case. Moreover, the MIC is 40 µg/mL in the series on Pseudomonas aeruginosa [3]; 30 µg/mL in the series with Pseudomonas aeruginosa [4]; 6 µg/mL with Staphylococcus aureus [5]; 30 µg/mL in the series on Staphylococcus aureus [6]; 6 µg/mL in the series with Bacillus subtilis; 4 µg/mL with Salmonella. In addition, the minimum inhibitory concentration (MIC) was 20 µg/mL in the series on Escherichia coli, 15 µg/mL in the series with Klebsiella aerogenes, 4 µg/mL in series [7] and 6 µg/mL in series [8]. Besides, the “growth inhibition (GI)” value with Streptococcus pyogenes and in the series with Pasteurella multocida was “Active” each time.
